Results collected from several papers.
Protocols differ between the studies behind these lines.
Effect on: cell growth or viability

SMILES	cell line	method	concentration	time	measurement	value
CC1=CC(=O)c2ccccc2C1=O	HuCC-A1	MTT			IC50	23000 nM
CN(C)CCNC(=O)c1ccc(-c2nc3ccc4[nH]ncc4c3c3c2CCCCC3)cc1	ML-2			72 h	GI50	698 nM
Nc1ccccc1NC(=O)c1ccc(Cn2cnc3c(Nc4ccc(Br)cc4F)ncnc32)cc1	U-937	MTT		72 h	IC50	1370 nM
Cc1n[nH]c2ccc3nc(-c4ccc(C(=O)NCCN(C)C)cc4)c4c(c3c12)CCCC4	ML-2			72 h	GI50	429 nM
Cc1nc(Nc2ncc(C(=O)Nc3c(C)cccc3Cl)s2)cc(N2CC[C@H](O)C2)n1	SU-DHL-8	ATP luminescence		72 h	IC50	> 10000 nM
Cc1n[nH]c2ccc3nc(-c4ccc(C(=O)NCCN(C)C)cc4F)c4c(c3c12)CCCCC4	U-937			72 h	GI50	1640 nM
CCCCCCCCCCCCCCCCCCOc1ccccc1CC(=O)OCC[N+]1(C)CCCC1	NCI-H226	SRB	10 µM		inhibition	86.6%
O=C(NO)c1ccc(Cn2cnc3c(Nc4cccc([N+](=O)[O-])c4)ncnc32)cc1	U-937	MTT		72 h	IC50	1990 nM
CCCCCCCCCCCCCCCCCCOc1cccc(CC(=O)OCCC[N+](C)(C)C)c1	NCI-H226	SRB	10 µM		inhibition	15%
C=C(NC(=O)C(=C)NC(=O)c1csc(C2=N[C@@H]3c4csc(n4)[C@H]4NC(=O)c5csc(n5)[C@H]([C@](C)(O)[C@@H](C)O)NC(=O)[C@H]5CSC(=N5)/C(=C/C)NC(=O)[C@H]([C@@H](C)O)NC(=O)c5csc(n5)[C@]3(CC2)NC(=O)[C@H](C)NC(=O)C(=C)NC(=O)[C@H](C)NC(=O)[C@H]([C@@H](C)CC)N[C@@H]2C=Cc3c([C@H](C)O)cc(nc3[C@H]2O)C(=O)O[C@@H]4C)n1)C(N)=O	Calu-1				EC50	3.2 µM
CCc1nc(C(N)=O)c(Nc2ccc(N3CCC(N4CCN(C)CC4)CC3)c(OC)c2)nc1NC1CCOCC1	U-937			72 h	GI50	4390 nM
CCCCCCCCCCCCCCCCCCOc1ccc(CC(=O)OCC[N+](CC)(CC)CC)cc1	NCI-H226	SRB	10 µM		inhibition	16.1%
COc1cccc2c1cc1c3c(cc4c(c32)OCO4)C(=O)N1C	HuCC-A1	MTT		75 h	IC50	26000 nM
COc1cccc2c1C(=O)c1c(O)c3c(c(O)c1C2=O)C[C@@](O)(C(=O)CO)C[C@@H]3O[C@H]1C[C@H](N)[C@H](O)[C@H](C)O1	HuCC-A1	MTT		48 h	IC50	860 nM
Cc1n[nH]c2ccc3nc(-c4ccc(C(=O)NCCN(C)C)cc4F)c4c(c3c12)CCCC4	U-937			72 h	GI50	183 nM
CCCCCCCCCCCCCCCCCCOc1ccccc1CC(=O)OCC[N+]1(C)CCCCC1	NCI-H226	SRB	10 µM		inhibition	71.9%
Cc1n[nH]c2ccc3nc(-c4ccc(C(=O)NCCN(C)C)cc4)c4c(c3c12)CCCCC4	ML-2			72 h	GI50	1070 nM
CN1C(=O)C(=O)c2cc3c(c4c2c1cc1ccccc14)OCO3	HuCC-A1	MTT		75 h	IC50	44400 nM
CN(C)CCNC(=O)c1ccc(-c2nc3ccc4[nH]ncc4c3c3c2CCCC3)cc1	ML-2			72 h	GI50	152 nM
Nc1ccccc1NC(=O)c1ccc(Cn2cnc3c(Nc4ccc(Cl)cc4)ncnc32)cc1	U-937	MTT		72 h	IC50	920 nM
CCCCCCCCCCCCCCCCCCOc1ccc(CC(=O)OCC[N+](C)(C)C)cc1	NCI-H226	SRB	10 µM		inhibition	4.87%
CN(C)CCNC(=O)c1ccc(-c2nc3ccc4[nH]ncc4c3c3c2CCCC3)c(F)c1	U-937			72 h	GI50	2150 nM
CCCCCCCCCCCCCCCCCCOCC(COP(=O)([O-])OCC[N+](C)(C)C)OC (stereo not shown)	NCI-H226	SRB	10 µM		inhibition	6.1%
CN1CCC(NC2CCc3[nH]c4c(C(N)=O)ccc(-c5ccccc5Cl)c4c3C2)CC1 (stereo not shown)	MINO			96 h	IC50	27.3 nM
CCCCCCCCCCCCCCCCCCOc1cccc(CC(=O)OCC[N+]2(C)CCOCC2)c1	NCI-H226	SRB	10 µM		inhibition	6.29%
COc1cccc2c1C(=O)c1c(O)c3c(c(O)c1C2=O)C[C@@](O)(C(=O)CO)C[C@@H]3O[C@H]1C[C@H](N)[C@H](O)[C@H](C)O1	MINO			96 h	IC50	11.7 nM
CCCCCCCCCCCCCCCCCCOc1ccccc1CC(=O)OCC[N+](CC)(CC)CC	NCI-H226	SRB	10 µM		inhibition	46.3%
O=C(NO)c1ccc(Cn2cnc3c(Nc4ccc(Cl)cc4)ncnc32)cc1	U-937	MTT		72 h	IC50	7910 nM
